Results as given in ChEMBL document CHEMBL1255433 (Antimicrob Agents Chemother, 2010).
Activity calls are given as the source filed them. The calls are words filed in the database; no cut-off is given here.

Columns and labels:
Plasmodium falciparum [1] = assay: Antiplasmodial activity against Plasmodium falciparum F32-Tanzania assessed as inhibition of parasite growth at 0.1 uM treated for 96 hrs; type: functional, organism-based
Summary of the method: (§1)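 Sorbitol-synchronized ring cultures (5% parasitemia, 2.5% hematocrit) in O+ human RBCs, RPMI with 5% human serum, 37°C, 5% CO2. Medium was swapped for artemisinin-containing medium for 48 or 96 h, then washed out and culture resumed drug-free. Parasitemia was tracked to record days to reach 5%; cultures with no parasites by day 21 were scored as no recovery. Runs were done at least three times, except 48 h/70 μM and the 96 h conditions, which were done once.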

Plasmodium falciparum [2] = assay: Antiplasmodial activity against artemisinin-tolerant Plasmodium falciparum F32-Tanzania assessed as time required to reach 5% parasitaemia at 0.1 uM treated for 96 hrs; type: functional; summary of the method: as §1
Plasmodium falciparum [3] = assay: Antiplasmodial activity against Plasmodium falciparum F32-Tanzania assessed as inhibition of parasite growth at 1 uM treated for 96 hrs; type: functional, organism-based; summary of the method: as §1
Plasmodium falciparum [4] = assay: Antiplasmodial activity against artemisinin-tolerant Plasmodium falciparum F32-Tanzania assessed as time required to reach 5% parasitaemia at 1 uM treated for 96 hrs; type: functional; summary of the method: as §1
Plasmodium falciparum [5] = assay: Antiplasmodial activity against artemisinin-tolerant Plasmodium falciparum F32-Tanzania assessed as parasitaemia at 9 uM after 48 hrs by rhodamine 123 staining; type: functional
Summary of the method: (§2)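 Infected RBCs were stained with R123 (1 μg/ml in RPMI, 37°C, 5 min), washed, and incubated 30 min under culture conditions. Nuclei were counterstained with DAPI (1 μg/ml, 37°C, 20 min). Thin smears were read the same day by epifluorescence; R123-positive (polarized mitochondria) parasites were scored as viable.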

Plasmodium falciparum [6] = assay: Antiplasmodial activity against artemisinin-tolerant Plasmodium falciparum F32-Tanzania assessed as decrease in appearance of late trophozoites at 9 uM after 24 hrs by rhodamine 123 staining; type: functional, organism-based; summary of the method: as §2
Plasmodium falciparum [7] = assay: Antiplasmodial activity against artemisinin-tolerant Plasmodium falciparum F32-Tanzania assessed as decrease in appearance of late trophozoites at 9 uM after 48 hrs by rhodamine 123 staining; type: functional, organism-based; summary of the method: as §2
Plasmodium falciparum [8] = assay: Antiplasmodial activity against artemisinin-tolerant Plasmodium falciparum F32-Tanzania assessed as decrease in occurrence of normal parasite cell cycle at 9 uM measured after 24 to 30 hrs of drug removal by rhodamine 123 staining; type: functional, organism-based; summary of the method: as §2
Plasmodium falciparum [9] = assay: Antiplasmodial activity against artemisinin-tolerant Plasmodium falciparum F32-Tanzania assessed as decrease in appearance of late trophozoites at 9 uM measured after 24 to 30 hrs of drug removal by rhodamine 123 staining; type: functional, organism-based; summary of the method: as §2
Plasmodium falciparum [10] = assay: Antiplasmodial activity against artemisinin-tolerant Plasmodium falciparum F32-Tanzania assessed as decrease in appearance of late schizonts at 9 uM measured after 24 to 30 hrs of drug removal by rhodamine 123 staining; type: functional, organism-based; summary of the method: as §2
Plasmodium falciparum [11] = assay: Antiplasmodial activity Plasmodium falciparum F32-Tanzania assessed as decrease in appearance of parasite quiescent rings at 9 uM after 48 hrs by rhodamine 123 staining; type: functional, organism-based; summary of the method: as §2
Plasmodium falciparum [12] = assay: Antiplasmodial activity Plasmodium falciparum F32-Tanzania assessed as decrease in appearance of mature parasite forms at 9 uM measured after 24 to 30 hrs of drug removal by rhodamine 123 staining; type: functional, organism-based; summary of the method: as §2
Plasmodium falciparum [13] = assay: Antiplasmodial activity against artemisinin-tolerant Plasmodium falciparum F32-Tanzania assessed as decrease in appearance of late-stage parasites at 9 uM after 24 hrs by FACS analysis; type: functional, organism-based
Summary of the method: (§3)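 Samples were stained with DAPI (1 μg/ml) and analysed immediately by flow cytometry (400,000 events). Gates were calibrated with uninfected RBCs, sorbitol-synchronized rings, and magnetically isolated trophozoites and schizonts.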

Plasmodium falciparum [14] = assay: Antiplasmodial activity against artemisinin-tolerant Plasmodium falciparum F32-Tanzania assessed as decrease in appearance of late-stage parasites at 9 uM after 48 hrs by FACS analysis; type: functional, organism-based; summary of the method: as §3
Plasmodium falciparum [15] = assay: Antiplasmodial activity against artemisinin-tolerant Plasmodium falciparum F32-Tanzania assessed as decrease in appearance of late-stage parasites at 9 uM measured after 24 hrs of drug removal by FACS analysis; type: functional, organism-based; summary of the method: as §3
Plasmodium falciparum [16] = assay: Antiplasmodial activity against artemisinin-tolerant Plasmodium falciparum F32-Tanzania assessed as inhibition of parasite growth at 9 uM after 48 hrs by FACS analysis in presence of sorbitol; type: functional, organism-based
Plasmodium falciparum [17] = assay: Antiplasmodial activity against artemisinin-tolerant Plasmodium falciparum F32-Tanzania assessed as inhibition of parasite growth at 9 uM measured after 24 to 30 hrs of drug removal by FACS analysis in presence of sorbitol; type: functional, organism-based
Plasmodium falciparum [18] = assay: Antiplasmodial activity against artemisinin-tolerant Plasmodium falciparum F32-Tanzania assessed as decrease in parasite recovery time at 9 uM treated for 48 hrs in presence of 0.5 uM MDR1 inhibitor penfluridol; type: functional, organism-based
Plasmodium falciparum [19] = assay: Antiplasmodial activity against Plasmodium falciparum F32-Tanzania assessed as time required to reach 5% parasitaemia at 9 uM treated for 48 hrs; type: functional; summary of the method: as §1
Plasmodium falciparum [20] = assay: Antiplasmodial activity against artemisinin-tolerant Plasmodium falciparum F32-Tanzania assessed as time required to reach 5% parasitaemia at 9 uM treated for 48 hrs; type: functional; summary of the method: as §1
Plasmodium falciparum [21] = assay: Antiplasmodial activity against Plasmodium falciparum F32-Tanzania assessed as time required to reach 5% parasitaemia at 18 uM treated for 48 hrs; type: functional; summary of the method: as §1
Plasmodium falciparum [22] = assay: Antiplasmodial activity against artemisinin-tolerant Plasmodium falciparum F32-Tanzania assessed as time required to reach 5% parasitaemia at 18 uM treated for 48 hrs; type: functional; summary of the method: as §1
Plasmodium falciparum [23] = assay: Antiplasmodial activity against Plasmodium falciparum F32-Tanzania assessed as inhibition of parasite growth at 35 uM treated for 48 hrs; type: functional, organism-based; summary of the method: as §1
Plasmodium falciparum [24] = assay: Antiplasmodial activity against artemisinin-tolerant Plasmodium falciparum F32-Tanzania assessed as time required to reach 5% parasitaemia at 35 uM treated for 48 hrs; type: functional; summary of the method: as §1
Plasmodium falciparum [25] = assay: Antiplasmodial activity against Plasmodium falciparum F32-Tanzania assessed as inhibition of parasite growth at 70 uM treated for 48 hrs; type: functional, organism-based; summary of the method: as §1
Plasmodium falciparum [26] = assay: Antiplasmodial activity against artemisinin-tolerant Plasmodium falciparum F32-Tanzania assessed as time required to reach 5% parasitaemia at 70 uM treated for 48 hrs; type: functional; summary of the method: as §1
Plasmodium falciparum [27] = assay: Antiplasmodial activity against Plasmodium falciparum F32-Tanzania assessed as time required to reach 5% parasitaemia at 2.6 uM treated for 48 hrs; type: functional
Summary of the method: (§4)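 Sorbitol-synchronized ring-stage cultures at 5% parasitemia and 2.5% hematocrit in human O+ erythrocytes, in RPMI with human serum at 37°C under 5% CO2. Drug-containing medium for 48 h, then RPMI wash and return to drug-free culture. Endpoint was days to reach 5% parasitemia, followed up to 21 days. Three or more independent experiments; mean ± SD.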

Plasmodium falciparum [28] = assay: Antiplasmodial activity against artemisinin-tolerant Plasmodium falciparum F32-Tanzania assessed as time required to reach 5% parasitaemia at 2.6 uM treated for 48 hrs; type: functional; summary of the method: as §4
Plasmodium falciparum [29] = assay: Antiplasmodial activity against Plasmodium falciparum F32-Tanzania assessed as time required to reach 5% parasitaemia at 0.2 uM treated for 48 hrs; type: functional; summary of the method: as §4
Plasmodium falciparum [30] = assay: Antiplasmodial activity against artemisinin-tolerant Plasmodium falciparum F32-Tanzania assessed as time required to reach 5% parasitaemia at 0.2 uM treated for 48 hrs; type: functional; summary of the method: as §4

In the case of `C[C@@H]1CC[C@H]2[C@@H](C)C(=O)O[C@@H]3O[C@@]4(C)CC[C@@H]1[C@]32OO4` [ARTEMISININ], the inhibition (Plasmodium falciparum [1]) is reported as “Active”, the Time (Plasmodium falciparum [2]) is reported as 15 days and the inhibition (Plasmodium falciparum [3]) is reported as “Active”. The Time (Plasmodium falciparum [4]) was 16 days, the Activity (Plasmodium falciparum [5]) was 0.1% and the Activity (Plasmodium falciparum [6]) was “Active”. For the same compound, the Activity (Plasmodium falciparum [7]) was “Active”, the Activity (Plasmodium falciparum [8]) was “inactive” and the Activity (Plasmodium falciparum [9]) was “inactive”. The Activity (Plasmodium falciparum [10]) was “inactive”, the Activity (Plasmodium falciparum [11]) was “Active” and the Activity (Plasmodium falciparum [12]) was “Active”. For the same compound, the Activity (Plasmodium falciparum [13]) was “Active”, the Activity (Plasmodium falciparum [14]) was “Active” and the Activity (Plasmodium falciparum [15]) was “inactive”. For the same compound, the inhibition (Plasmodium falciparum [16]) was “Active”, the inhibition (Plasmodium falciparum [17]) was “Active” and the Activity (Plasmodium falciparum [18]) was “Active”. For the same compound, the Time (Plasmodium falciparum [19]) was 16 days, the Time (Plasmodium falciparum [20]) was 6 days and the Time (Plasmodium falciparum [21]) was “<=17 day”. For the same compound, the Time (Plasmodium falciparum [22]) was 7 days, the inhibition (Plasmodium falciparum [23]) was “Active” and the Time (Plasmodium falciparum [24]) was 11 days. For the same compound, the inhibition (Plasmodium falciparum [25]) was “Active” and the Time (Plasmodium falciparum [26]) was 17 days.

Compound `C[C@H]1[C@H](OC(=O)CCC(=O)O)O[C@@H]2O[C@@]3(C)CC[C@H]4[C@H](C)CC[C@@H]1[C@@]24OO3` [ARTESUNATE] has a Time (Plasmodium falciparum [27]) of 14 days, a Time (Plasmodium falciparum [28]) of 6 days and a Time (Plasmodium falciparum [19]) of 15 days. The Time (Plasmodium falciparum [20]) was 8 days.

Compound `CCN(CC)CCCC(C)Nc1ccnc2cc(Cl)ccc12` (configuration not stated) [CHLOROQUINE] has a Time (Plasmodium falciparum [29]) of 14 days and a Time (Plasmodium falciparum [30]) of 14 days.
